Laboratory results from ChEMBL document CHEMBL3813647, “Discovery of an Orally Active and Liver-Targeted Prodrug of 5-Fluoro-2'-Deoxyuridine for the Treatment of Hepatocellular Carcinoma” (J Med Chem, 2016).

Experiments:
Liver [1] = test: Cmax in Sprague-Dawley rat liver assessed as (S)-2-((R)-(((2R,3S,5R)-5-(5-fluoro-2,4-dioxo-3,4-dihydropyrimidin-1(2H)-yl)-3-hydroxytetrahydrofuran-2-yl)methoxy)(2-methylbenzyloxy)phosphorylamino)propanoate formation at 52.17 mg/kg administered through oral gavage measured up to 24 hrs by HPLC-MS/MS analysis; type: ADME, organism-based; design: dose 52.17 mg/kg, route oral; conditions: in vivo
Procedure, shortened: (§1)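 Male Sprague-Dawley rats (220 ± 20 g), single gavage of 0.096 mmol/kg. FDUR was dosed in H2O; the prodrugs were dosed in 20% hydroxypropyl-β-cyclodextrin. n = 3 per time point, sampled at 0.25–24 h. Plasma (EDTA-K2, cardiac puncture) and freeze-clamped liver were homogenized in 20 mM EDTA-K2/70% MeOH. Analytes measured by HPLC-MS/MS in ESI negative mode.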

Liver [2] = test: AUC (infinity) in Sprague-Dawley rat liver assessed as FDUR formation at 52.17 mg/kg administered through oral gavage measured up to 24 hrs by HPLC-MS/MS analysis; type: ADME, organism-based; design: dose 52.17 mg/kg, route oral, time infinity; conditions: in vivo; procedure, shortened: as §1
Liver [3] = test: AUC (infinity) in Sprague-Dawley rat liver assessed as 5-FU formation at 52.17 mg/kg administered through oral gavage measured up to 24 hrs by HPLC-MS/MS analysis; type: ADME, organism-based; design: dose 52.17 mg/kg, route oral, time infinity; conditions: in vivo; procedure, shortened: as §1
[4] = Ratio of FdUMP AUC (infinity) in Sprague-Dawley rat liver to FDUR AUC (infinity) in Sprague-Dawley rat plasma at 52.17 mg/kg administered through oral gavage; type: ADME, organism-based; conditions: in vivo
Procedure, shortened: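 Male Sprague-Dawley rats (220 20 g), single gavage of 0.096 mmol/kg prodrug in 20% hydroxypropyl-β-cyclodextrin. Blood by cardiac puncture under isoflurane and liver at 0.25–24 h, n = 3 per time point. Liver freeze-clamped and homogenized in 20 mM EDTA-K2/70% MeOH. FdUMP (liver) and FDUR (plasma) by HPLC-MS/MS, negative ESI. Index = AUC(inf) liver FdUMP / AUC(inf) plasma FDUR.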

[5] = Ratio of metabolite A AUC (infinity) in Sprague-Dawley rat liver to (S)-2-((R)-(((2R,3S,5R)-5-(5-fluoro-2,4-dioxo-3,4-dihydropyrimidin-1(2H)-yl)-3-hydroxytetrahydrofuran-2-yl)methoxy)(2-methylbenzyloxy)phosphorylamino)propanoate AUC (infinity) in Sprague-Dawley rat plasma at 52.17 mg/kg administered through oral gavage; type: ADME, organism-based; conditions: in vivo
Liver [6] = test: Drug metabolism in Sprague-Dawley rat liver S9 fraction assessed as FdUMP formation at 20 ug/mL after 20 mins by HPLC-MS/MS analysis in absence of NADPH; type: ADME; conditions: s9, 20 min
Procedure, shortened: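 Rat liver S9 (10 mg/mL) incubated with compound at 20 μg/mL. Parent, intermediate A and FdUMP followed over time by HPLC-MS/MS. Negative control run without NADPH.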

Liver [7] = test: Drug metabolism in Sprague-Dawley rat liver assessed as o-methylhippuric acid formation; type: ADME, tissue-based
Plasma [8] = test: Drug metabolism in Sprague-Dawley rat plasma assessed as o-methylhippuric acid formation; type: ADME, cell-free
[9] = Half life in rat plasma by HPLC analysis; type: ADME, cell-free
Procedure, shortened: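 Rat plasma, 37 °C. Compound added from a 2.5 mM stock, sampled at 0–24 h, quenched with MeOH. Analyzed by HPLC-UV at 267 nm (C8 column, MeOH:H2O 68:32). Triplicate samples.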

[10] = Half life in human plasma by HPLC-MS/MS analysis; type: ADME, cell-free
Procedure, shortened: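 Compound at 1 μg/mL final in dog or human plasma, 37 °C. Sampled at 0–24 h and quenched with ice-cold MeOH containing internal standard. Parent measured by LC-MS/MS in ESI negative mode; t1/2 calculated from percent remaining versus 0 h.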

Mus musculus [11] = test: Toxicity in KM mouse assessed as weight loss at 2 to 3 mg/kg, administered through oral gavage after 1 to 5 days; type: organism-based; conditions: in vivo, in the assay text read “2 to 3 g/kg” for “2 to 3 mg/kg”
Procedure, shortened: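 Female KM mice (20 2 g), fasted overnight, 5 per group. Single oral gavage at 2 or 3 g/kg in 57% hydroxypropyl-β-cyclodextrin. Watched continuously for 4 h, intermittently to 24 h, then occasionally to day 15 for weight, appetite and behaviour. Mean body weight change tracked days 1–15. Organs examined macroscopically at sacrifice on day 15.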

Mus musculus [12] = test: Toxicity in KM mouse implanted with mouse H22 cells assessed as body weight level at 130 mg/kg administered daily through oral gavage after 8 days (reference value: 21.7 to 22.3 g); type: organism-based; conditions: in vivo, 192 h
Plasma [13] = test: Cmax in Sprague-Dawley rat plasma assessed as FDUR formation at 52.17 mg/kg administered through oral gavage measured up to 24 hrs by HPLC-MS/MS analysis; type: ADME, organism-based; design: dose 52.17 mg/kg, route oral; conditions: in vivo; procedure, shortened: as §1
Mus musculus [14] = test: Toxicity in KM mouse assessed as damage to liver at 2 to 3 g/kg, administered through oral gavage after 15 days; conditions: in vivo, 360 h

**Q.** With `Cc1ccccc1CO[P@](=O)(N[C@@H](C)C(=O)OC(C)C)OC[C@H]1O[C@@H](n2cc(F)c(=O)[nH]c2=O)C[C@@H]1O` as the molecule, how does the Cmax (Liver [1]) read?
**A.** 3673 ng/g

**Q.** And the AUC (Liver [2])?
**A.** 1541 ng·h/g

**Q.** And the AUC (Liver [3])?
**A.** 257 ng·h/g

**Q.** And the “Ratio AUC” value [4]?
**A.** 20.9

**Q.** And the “Ratio AUC” value [5]?
**A.** 17.4

**Q.** And the Drug metabolism (Liver [6])?
**A.** metabolite_notdetected

**Q.** What about the Drug metabolism (Liver [7]) of the same molecule?
**A.** metabolite_detected

**Q.** What about the Drug metabolism (Plasma [8]) of the same molecule?
**A.** metabolite_detected

**Q.** And the half-life [9]?
**A.** < 4.98 min

**Q.** What about the half-life [10] of the same molecule?
**A.** > 24 h

**Q.** And the Activity (Mus musculus [11])?
**A.** Non-toxic

**Q.** What about the Activity (Mus musculus [12]) of the same molecule?
**A.** 23.8 g

**Q.** And the Cmax (Plasma [13])?
**A.** 17 ng/mL

**Q.** And the Activity (Mus musculus [14])?
**A.** Non-toxic
